For assay [1], the target named is T1, Transient receptor potential cation channel subfamily V member 1 (Homo sapiens, UniProt Q8NER1). Kind of assay: Antagonist activity at human TRPV1 expressed in CHOK1 cells assessed as inhibition of pH 6 to 6.3-induced activity by FLIPR assay. Type of assay: cell-based, CHO-K1.
The target in assay [2] is T1, Transient receptor potential cation channel subfamily V member 1. Briefly: Antagonist activity at human TRPV1 expressed in CHOK1 cells assessed as inhibition of capsaicin-induced activity by FLIPR assay. In kind it is cell-based, CHO-K1.
Assay [3] has the same target. Briefly: Antagonist activity at human TRPV1 expressed in CHOK1 cells assessed as inhibition of heat 45 degC-induced activity after 5 mins by FLIPR assay. Type of assay: cell-based, CHO-K1.
The target is the same in assay [4]. Briefly: Antagonist activity at human TRPV1 expressed in CHOK1 cells assessed as inhibition of N-arachidonoyldopamine-induced activity after 5 mins by FLIPR assay. Type of assay: cell-based, CHO-K1.
Assay [5] relates to Mus musculus. Briefly: Analgesic activity in NMRI mouse assessed as inhibition of formalin-induced nociceptive response at 0.3 mg/kg, po mesaured for 21 to 24 mins relative to control. In kind it is functional. An outline of the steps: (§1)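 Oral dosing in mice, randomized dose and vehicle groups, 10 animals per group, vehicle control each study. 20 μl 1% formalin in 0.9% NaCl injected subcutaneously into dorsal right hind paw. Time spent licking and biting the injected paw counted 21–24 min post-formalin. Reported as % inhibition (mean ± SEM) versus vehicle; Kruskal–Wallis test.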

Assay [6] deals with Mus musculus. Kind of assay: Analgesic activity in NMRI mouse assessed as inhibition of formalin-induced nociceptive response at 0.1 mg/kg, po mesaured for 21 to 24 mins relative to control. In kind it is functional. An outline of the steps: as §1

The structures appear in SMILES notation.

T1 sequence (Q8NER1 whole entry): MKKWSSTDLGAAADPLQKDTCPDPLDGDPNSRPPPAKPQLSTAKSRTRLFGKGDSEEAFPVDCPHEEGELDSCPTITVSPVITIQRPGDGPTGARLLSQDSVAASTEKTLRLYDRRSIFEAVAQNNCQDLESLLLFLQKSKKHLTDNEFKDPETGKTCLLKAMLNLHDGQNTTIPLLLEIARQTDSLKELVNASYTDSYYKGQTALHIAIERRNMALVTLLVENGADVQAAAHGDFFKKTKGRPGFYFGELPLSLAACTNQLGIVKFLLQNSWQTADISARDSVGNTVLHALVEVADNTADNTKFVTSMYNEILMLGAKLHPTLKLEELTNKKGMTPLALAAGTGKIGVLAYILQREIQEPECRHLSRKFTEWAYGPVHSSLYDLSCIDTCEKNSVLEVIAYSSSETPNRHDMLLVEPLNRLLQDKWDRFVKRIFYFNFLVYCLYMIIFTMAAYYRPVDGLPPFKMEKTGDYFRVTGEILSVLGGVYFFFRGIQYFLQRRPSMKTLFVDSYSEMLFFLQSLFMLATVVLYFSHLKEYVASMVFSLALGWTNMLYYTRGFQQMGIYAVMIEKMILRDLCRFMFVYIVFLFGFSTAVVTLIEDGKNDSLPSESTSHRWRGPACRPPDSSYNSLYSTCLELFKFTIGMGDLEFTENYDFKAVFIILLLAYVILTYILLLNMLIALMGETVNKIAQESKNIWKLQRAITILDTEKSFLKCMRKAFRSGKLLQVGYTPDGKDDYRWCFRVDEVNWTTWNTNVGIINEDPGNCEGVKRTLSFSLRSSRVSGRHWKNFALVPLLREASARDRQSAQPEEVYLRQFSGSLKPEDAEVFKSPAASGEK

Take `CC(C(=O)NCc1ccc(C(F)(F)F)nc1OCc1cccc(F)c1)c1ccc(NS(C)(=O)=O)c(F)c1` (stereo not given): the IC50 in assay [1] amounted to 69 nM. The Ki in assay [2] stood at 0.8 nM.

With `CC1CCN(c2nc(C(F)(F)F)ccc2CNC(=O)C(C)c2ccc(NS(C)(=O)=O)c(F)c2)CC1` (stereo not given), in assay [3], the IC50 was 4.5 nM. Besides, the Ki in assay [4] came out at 0.23 nM. As for `CC(C(=O)NCc1ccc(C(F)(F)F)nc1OCCC1CCCCN1C(=O)OC(C)(C)C)c1ccc(NS(C)(=O)=O)c(F)c1` (stereo not given), the concentration for half-maximal inhibition (IC50) in assay [1] was determined as 16.6 nM. Also, the Ki in assay [2] came to 0.3 nM.

As to `CCOCCOc1nc(C(F)(F)F)ccc1CNC(=O)C(C)c1ccc(NS(C)(=O)=O)c(F)c1` (stereo not given), the Ki in assay [2] is 50 nM. As to `CC(C(=O)NCc1ccc(C(F)(F)F)nc1OC[C@@H]1C[C@H]1C)c1ccc(NS(C)(=O)=O)c(F)c1` (stereo not given in full), the IC50 in assay [1] is 5.1 nM. For the same compound, in assay [2], the inhibition constant Ki stood at 0.3 nM.

On to `CC(C(=O)NCc1ccc(C(F)(F)F)nc1OC1CCNCC1)c1ccc(NS(C)(=O)=O)c(F)c1` (stereo not given), for which the half-inhibitory concentration (IC50) in assay [1] is more than 10000 nM. Consider `CC1CC(C)CC(Oc2nc(C(F)(F)F)ccc2CNC(=O)C(C)c2ccc(NS(C)(=O)=O)c(F)c2)C1` (stereo not given), for which the IC50 in assay [1] was determined as 174 nM. Consider `CC(C(=O)NCc1ccc(C(F)(F)F)nc1OCc1ccccc1)c1ccc(NS(C)(=O)=O)c(F)c1` (stereo not given), for which the inhibition in vivo at 0.3 mg/kg in assay [5] was found to be 54.1%. Also, the concentration for half-maximal inhibition (IC50) in assay [3] was 52.3 nM. Moreover, in assay [4], the Ki is 0.001 nM. For the same compound, the inhibition in vivo at 0.1 mg/kg in assay [6] is 41.8%.

For `COc1ccc(COc2nc(C(F)(F)F)ccc2CNC(=O)C(C)c2ccc(NS(C)(=O)=O)c(F)c2)cc1` (stereo not given), the 50% inhibitory concentration (IC50) in assay [1] was found to be 653 nM. Moreover, the Ki in assay [2] was determined as 2.6 nM. For `CC(C(=O)NCc1ccc(C(F)(F)F)nc1OCc1cccc(Cl)c1)c1ccc(NS(C)(=O)=O)c(F)c1` (stereo not given), in assay [1], the IC50 stood at 95 nM. The Ki in assay [2] came to 4.9 nM. As for `CC(C(=O)NCc1ccc(C(F)(F)F)nc1OCc1cc(Cl)cc(Cl)c1)c1ccc(NS(C)(=O)=O)c(F)c1` (stereo not given), the half-maximal inhibitory concentration (IC50) in assay [1] is 114 nM. In addition, in assay [2], the Ki was 2.6 nM. As to `CCC(CC)Oc1nc(C(F)(F)F)ccc1CNC(=O)C(C)c1ccc(NS(C)(=O)=O)c(F)c1` (stereo not given), in assay [1], the IC50 is more than 10000 nM. On to `CC(C(=O)NCc1ccc(C(F)(F)F)nc1OCc1cc(F)cc(F)c1)c1ccc(NS(C)(=O)=O)c(F)c1` (stereo not given), for which the 50% inhibitory concentration (IC50) in assay [1] was determined as 93 nM. The inhibitory constant (Ki) in assay [2] came out at 1 nM.

In the case of `CC(C(=O)NCc1ccc(C(F)(F)F)nc1OCCc1ccccc1)c1ccc(NS(C)(=O)=O)c(F)c1` (stereo not given), in assay [1], the half-inhibitory concentration (IC50) came to 27.6 nM. The Ki in assay [2] came out at 0.5 nM.

`CCCCC(CCC)Oc1nc(C(F)(F)F)ccc1CNC(=O)C(C)c1ccc(NS(C)(=O)=O)c(F)c1` (stereo not given): in assay [2], the inhibitory constant (Ki) was 0.5 nM. For `CC(C(=O)NCc1ccc(C(C)(C)C)cc1)c1ccc(NS(C)(=O)=O)c(F)c1` (stereo not given), the half-inhibitory concentration (IC50) in assay [1] was 1990 nM. Further, the inhibitory constant (Ki) in assay [2] was found to be 44.5 nM.

Consider `CC(C(=O)NCc1ccc(C(F)(F)F)nc1OCC1CCNCC1)c1ccc(NS(C)(=O)=O)c(F)c1` (stereo not given), for which the IC50 in assay [1] is more than 10000 nM. For the compound `COCCOc1nc(C(F)(F)F)ccc1CNC(=O)C(C)c1ccc(NS(C)(=O)=O)c(F)c1` (stereo not given), the Ki in assay [2] turned out to be 49 nM.

In the case of `CC(C)COc1nc(C(F)(F)F)ccc1CNC(=O)C(C)c1ccc(NS(C)(=O)=O)c(F)c1` (stereo not given), the inhibition in vivo at 0.3 mg/kg in assay [5] amounted to 60.8%. Besides, the 50% inhibitory concentration (IC50) in assay [3] was 67.5 nM. In assay [4], the inhibition constant (Ki) came out at 0.29 nM. Further, in assay [6], the inhibition in vivo at 0.1 mg/kg is 63.4%.

The values are drawn from ChEMBL document CHEMBL2384950, “2-(3-Fluoro-4-methylsulfonylaminophenyl)propanamides as potent TRPV1 antagonists: structure activity relationships of the 2-oxy pyridine C-region” (Eur J Med Chem, 2013).
